This is an account of results in ChEMBL document CHEMBL1148447, “Structure-activity study on a novel series of macrocyclic inhibitors of the hepatitis C virus NS3 protease leading to the discovery of BILN 2061” (J Med Chem, 2004).

Data set [1] in a line: Inhibitory concentration against hepatitis C virus NS3 protease. Also noted: species or system Hepacivirus hominis.
Data set [2] concerns Hepatitis C virus. Description: Inhibition of hepatitis C virus in a cell based HCV replicon assay. In kind it is functional, organism-based, Hepacivirus hominis.
Data set [3] concerns Rattus norvegicus. Description: Plasma clearance after intravenous administration at 5 mg/kg in rats. The data set is classed as functional. In a few lines:
(§1)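 Rats received an intravenous bolus of 5 mg/kg in PEG400/water (70:30). Half-life, Vss and plasma clearance were taken from plasma levels. Bioavailability was derived by comparison with oral gavage dosing at 20 mg/kg in the same vehicle.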

Data set [4] has as its system Rattus norvegicus. Description: Bioavailability in rat (dose 5 mg/kg i.v.). The data set is classed as functional, organism-based. In a few lines: as §1
Data set [5] is described as follows: Vss was determined. In kind it is ADME, organism-based. As to conditions: rat, in vivo; read-out: Vss. In a few lines:
as §1

Data set [6] is described as follows: Maximum plasma concentration in rats after oral administration at 20 mg/kg. In kind it is ADME, organism-based. Also noted: dose 20 mg/kg, route oral. The note with it: rat. In a few lines:
(§2)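 Rats dosed by oral gavage at 20 mg/kg in PEG400/water (70:30). Cmax and AUC0-∞ were taken from the plasma concentration–time profile.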

Data set [7] in a line: Area under the plasma concentration-time curve in rats after oral administration at 20 mg/kg. In kind it is ADME, organism-based. Also noted: dose 20 mg/kg, route oral. The note with it: rat. An outline of the steps: as §2
A short description of data set [8]: Half-life period in rats after intravenous administration at 5 mg/kg. In kind it is ADME, organism-based. Also noted: dose 5 mg/kg, route intravenous. As to conditions: rat, in vivo. An outline of the steps:
as §1

Data set [9] is described as follows: Maximum plasma concentration in rats following oral administration at 20 mg/kg. The data set is classed as ADME, organism-based. On the set-up: dose 20 mg/kg, route oral. As to conditions: rat. An outline of the steps:
as §2

Data set [10] is described as follows: Area under the plasma concentration-time curve in rats following oral administration at 20 mg/kg. On the set-up: dose 20 mg/kg, route oral. As to conditions: rat. In kind it is ADME, organism-based. In a few lines:
as §2

Data set [11] is described as follows: Half-life from rat plasma at a single oral dose of 25 mg/kg. Also noted: dose 25 mg/kg, route oral. The data set is classed as ADME, organism-based.
Data set [12] is described as follows: Area under the plasma concentration-time curve in rats after oral administration at 25 mg/kg. In kind it is ADME, organism-based. The note with it: rat, read-out: AUC 0-infinity. Also noted: dose 25 mg/kg, route oral.
Data set [13] has as its system Rattus norvegicus. Nature of the data set: Bioavailability from rat plasma at a single oral dose of 25 mg/kg. In kind it is ADME, organism-based. As to conditions: in vivo.

`COc1ccc2c(O[C@@H]3C[C@H]4C(=O)N[C@]5(C(=O)O)C[C@H]5/C=C\CCCCC[C@H](NC(=O)OC(C)(C)C)C(=O)N4C3)cc(-n3ccnc3)nc2c1`: the IC50 in data set [1] was 4.7 nM. The molecule also yielded an EC50 in data set [2] of 13 nM.

In data set [1], `COc1ccc2c(O[C@@H]3C[C@H]4C(=O)N[C@]5(C(=O)O)C[C@H]5/C=C\CCCCC[C@H](NC(=O)OC5CCCC5)C(=O)N4C3)cc(-n3cccn3)nc2c1` displayed a 50% inhibitory concentration (IC50) of 2.2 nM. This molecule also registered an EC50 in [2] of 1.1 nM.

With `CNc1nc(-c2cc(O[C@@H]3C[C@H]4C(=O)N[C@]5(C(=O)O)C[C@H]5/C=C\CCCCC[C@H](NC(=O)OC5CCCC5)C(=O)N4C3)c3ccc(OC)cc3n2)cs1`, in [1], 2.5 nM corresponded to half-maximal inhibition (IC50). In data set [2], this molecule gave an EC50 of 0.8 nM.

In data set [1], `COc1ccc2c(O[C@@H]3C[C@H]4C(=O)N[C@]5(C(=O)O)C[C@H]5/C=C\CCCCC[C@H](NC(=O)OC5CCCC5)C(=O)N4C3)cc(-n3ccc(C)n3)nc2c1` had an IC50 of 2.2 nM. In [2], this molecule displayed an EC50 of 1.2 nM.

The molecule `CNc1nc(-c2cc(O[C@@H]3C[C@H]4C(=O)N[C@]5(C(=O)O)C[C@H]5/C=C\CCCCC[C@H](NC(=O)OC(C)(C)C)C(=O)N4C3)c3ccc(OC)cc3n2)cs1` showed a concentration for half-maximal inhibition (IC50) in [1] of 6.4 nM. In data set [2], this molecule registered a half-maximal effective concentration (EC50) of 6 nM.

As for `COc1ccc2c(O[C@@H]3C[C@H]4C(=O)N[C@]5(C(=O)O)C[C@H]5/C=C\CCCCC[C@H](NC(=O)OC5CCCC5)C(=O)N4C3)cc(-c3csc(N)n3)nc2c1`, the IC50 in data set [1] was determined as 3.5 nM. This molecule also displayed an EC50 in data set [2] of 1.6 nM.

In data set [1], `COc1ccc2c(O[C@@H]3C[C@H]4C(=O)N[C@]5(C(=O)O)C[C@H]5/C=C\CCCCC[C@H](NC(=O)OC(C)(C)C)C(=O)N4C3)ccnc2c1` gave an IC50 of 24 nM. Further, in [2], the EC50 came to 1200 nM.

For the molecule `COc1ccc2c(O[C@@H]3C[C@H]4C(=O)N[C@]5(C(=O)O)C[C@H]5/C=C\CCCCC[C@H](NC(=O)OC(C)(C)C)C(=O)N4C3)cc(-c3csc(N)n3)nc2c1`, the IC50 in data set [1] was 5.5 nM. Further, in data set [2], the concentration for a half-maximal effect (EC50) stood at 3.2 nM.

`COc1ccc2c(O[C@@H]3C[C@H]4C(=O)N[C@]5(C(=O)O)C[C@H]5/C=C\CCCCC[C@H](NC(=O)OC5CCC5)C(=O)N4C3)cc(-c3csc(NC(C)=O)n3)nc2c1` had an IC50 in data set [1] of 2.8 nM. For the same molecule, the EC50 in data set [2] was determined as 0.6 nM.

`COc1ccc2c(O[C@@H]3C[C@H]4C(=O)N[C@]5(C(=O)O)C[C@H]5/C=C\CCCCC[C@H](NC(=O)N[C@H](C)C(C)(C)C)C(=O)N4C3)cc(-c3csc(NC(C)=O)n3)nc2c1` registered an IC50 in data set [1] of 1.4 nM. Further, in data set [2], the midpoint of the response, the EC50, lay at 20 nM.

`COc1ccc2c(O[C@@H]3C[C@H]4C(=O)N[C@]5(C(=O)O)C[C@H]5/C=C\CCCCC[C@H](NC(=O)OC5CCCC5)C(=O)N4C3)cc(-c3csc(NC(C)=O)n3)nc2c1` came in with a half-inhibitory concentration (IC50) in data set [1] of 2.5 nM. A half-maximal response in data set [2] (EC50) required 0.4 nM.

In turn, `COc1ccc2c(O[C@@H]3C[C@H]4C(=O)N[C@]5(C(=O)O)C[C@H]5/C=C\CCCCC[C@H](NC(=O)OC(C)(C)C)C(=O)N4C3)cc(-n3cccn3)nc2c1` showed an IC50 in data set [1] of 5.5 nM. For the same molecule, it took 3.9 nM to reach a half-maximal effect in data set [2] (EC50).

`COc1ccc2c(O[C@@H]3C[C@H]4C(=O)N[C@]5(C(=O)O)C[C@H]5/C=C\CCCCC[C@H](NC(=O)OC(C)(C)C)C(=O)N4C3)cc(-n3cc(C)cn3)nc2c1`: the IC50 in data set [1] was determined as 22 nM. Further, in data set [2], the midpoint of the response, the EC50, lay at 20 nM.

In data set [1], `C=C[C@@H]1C[C@]1(NC(=O)[C@@H]1C[C@@H](Oc2cc(-c3ccccc3)nc3ccccc23)CN1C(=O)[C@@H](NC(=O)[C@@H](NC(=O)[C@@H](CCC(=O)O)NC(=O)[C@H](CC(=O)O)NC(C)=O)c1ccccc1)C(C)(C)C)C(=O)O` showed an IC50 of 0.5 nM. Moreover, the EC50 in data set [2] was determined as 1900 nM.

In data set [1], `COc1ccc2c(O[C@@H]3C[C@H]4C(=O)N[C@]5(C(=O)O)C[C@H]5/C=C\CCCCC[C@H](NC(=O)OC(C)(C)C)C(=O)N4C3)cc(-n3cccc3)nc2c1` showed an IC50 of 5.1 nM. In data set [2], this molecule showed a concentration giving a half-maximal response (EC50) of 9.5 nM.

As for `COc1ccc2c(O[C@@H]3C[C@H]4C(=O)N[C@]5(C(=O)O)C[C@H]5/C=C\CCCCC[C@H](NC(=O)OC5CCCC5)C(=O)N4C3)cc(-n3cccc3)nc2c1`, in [1], half-maximal inhibition (IC50) was put at 3.6 nM. For the same molecule, the midpoint of the response in [2], the EC50, lay at 3.4 nM.

In data set [1], `C=C[C@@H]1C[C@]1(NC(=O)C1CC(Oc2ccnc3ccccc23)CN1C(=O)[C@@H](NC(=O)[C@@H](NC(C)=O)c1ccccc1)C(C)C)C(=O)O` (single isomer, unassigned) returned an IC50 of 170 nM.

Turning to `COc1ccc2c(O[C@@H]3C[C@H]4C(=O)N[C@]5(C(=O)O)C[C@H]5/C=C\CCCCC[C@H](NC(=O)OC(C)(C)C)C(=O)N4C3)cc(-c3nnc(C)o3)nc2c1`, in data set [1], 12 nM corresponded to half-maximal inhibition (IC50). In [2], it took 200 nM to reach a half-maximal effect (EC50).

Take `COc1ccc2c(O[C@@H]3C[C@H]4C(=O)N[C@]5(C(=O)O)C[C@H]5/C=C\CCCCC[C@H](NC(=O)OC5CCCC5)C(=O)N4C3)cc(-c3csc(NC(C)C)n3)nc2c1` [CILUPREVIR]: the C1 in [3] worked out at 13 mL/min/kg. In data set [4], this molecule yielded a bioavailability of 42%. In [5], the Vd is 1 L/kg. In data set [6], this molecule returned a Cmax of 2500 nM. The AUC in [7] was determined as 12.5 µM·h. The molecule further gave an IC50 in [1] of 3 nM. For the same molecule, the half-life in data set [8] was 78 min.

In turn, `C=C[C@@H]1C[C@]1(NC(=O)C1CC(Oc2cc(-c3ccccc3)nc3ccccc23)CN1C(=O)[C@@H](NC(=O)[C@@H](NC(C)=O)c1ccccc1)C(C)C)C(=O)O` (single isomer, unassigned) returned an IC50 in [1] of 13 nM.

`COc1ccc2c(O[C@@H]3C[C@H]4C(=O)N[C@]5(C(=O)O)C[C@H]5/C=C\CCCCC[C@H](NC(=O)OC(C)(C)C)C(=O)N4C3)cc(-c3csc(NC(C)=O)n3)nc2c1` yielded a bioavailability in [4] of 8%. The molecule also returned a Cmax in [9] of 300 nM. This molecule registered an AUC in [7] of 0.3 µM·h. In addition, in data set [1], the IC50 was found to be 4.8 nM. Besides, the EC50 in data set [2] was found to be 4.5 nM. In data set [8], this molecule showed a half-life of 48 min.

`CCNc1nc(-c2cc(O[C@@H]3C[C@H]4C(=O)N[C@]5(C(=O)O)C[C@H]5/C=C\CCCCC[C@H](NC(=O)OC5CCCC5)C(=O)N4C3)c3ccc(OC)cc3n2)cs1` returned a Cmax in data set [9] of 1000 nM. Moreover, the AUC in data set [10] stood at 7.2 µM·h. In data set [1], the IC50 was 2.9 nM. The EC50 in [2] is 1 nM.

`COc1ccc2c(O[C@@H]3C[C@H]4C(=O)N[C@]5(C(=O)O)C[C@H]5/C=C\CCCCC[C@H](NC(=O)OC(C)(C)C)C(=O)N4C3)cc(-c3ccccc3)nc2c1` showed a half-life in data set [11] of 24 min. The AUC in data set [12] worked out at 0.2 µM·h. The same molecule yielded an IC50 in data set [1] of 11 nM. The F in data set [13] is 2%. The same molecule returned an EC50 in data set [2] of 77 nM.

For the molecule `COc1ccc2c(O[C@@H]3C[C@H]4C(=O)N[C@]5(C(=O)O)C[C@H]5/C=C\CCCCC[C@H](NC(=O)OC(C)(C)C)C(=O)N4C3)cc(-n3ccc(C)n3)nc2c1`, the concentration for half-maximal inhibition (IC50) in [1] was determined as 3 nM. For the same molecule, the EC50 in data set [2] was found to be 4 nM.

Regarding `COc1ccc2c(O[C@@H]3C[C@H]4C(=O)N[C@]5(C(=O)O)C[C@H]5/C=C\CCCCC[C@H](NC(=O)OC(C)(C)C)C(=O)N4C3)cc(-n3cnc(C)c3)nc2c1`, in data set [1], half-maximal inhibition (IC50) was put at 14 nM. The same molecule gave an EC50 in [2] of 39 nM.
